# Measurements as given in ChEMBL document CHEMBL4028832, “Design and synthesis of 1,2,3-triazolo-phenanthrene hybrids as cytotoxic agents” (Bioorg Med Chem Lett, 2017).
# Activity calls are given as the source filed them. No cut-off for these calls is given here.
# How the values were obtained:
# DU-145 [1] = test: Induction of apoptosis in human DU145 cells assessed as increase in intracellular reactive oxygen species after 6 hrs by DCFDA dye based spectrofluorometeric method; assay type: functional, cell-based
# Outline: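 Intracellular ROS in DU145 cells was measured by DCFDA fluorescence after 6 h of treatment at several doses. Comparators were N-acetyl cysteine pretreatment before compound and H2O2-treated cells. Values are mean ± SD of three independent experiments.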
# DU-145 [2] = test: Cell cycle arrest in human DU145 cells assessed as increase in accumulation at G0/G1 phase after 24 hrs by propidium iodide staining based FACS analysis; assay type: functional
# A549 = test: Cytotoxicity against human A549 cells after 48 hrs by MTT assay; assay type: functional, cell-based; settings: A549, 48 h
# Outline: (§1)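 The human cancer lines and mouse 4T1 breast cells were treated with compound for 48 h and assessed by MTT assay. IC50 is the concentration giving 50% inhibition. 5-Fluorouracil served as the MTT standard.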
# PC-3 = test: Cytotoxicity against human PC3 cells after 48 hrs by MTT assay; assay type: functional, cell-based; settings: PC-3, 48 h; outline: as §1
# DU-145 [3] = test: Cytotoxicity against human DU145 cells after 48 hrs by MTT assay; assay type: functional, cell-based; settings: DU-145, 48 h; outline: as §1
# HGC-27 = test: Cytotoxicity against human HGC27 cells after 48 hrs by MTT assay; assay type: functional, cell-based; settings: HGC-27, 48 h; outline: as §1
# HeLa = test: Cytotoxicity against human HeLa cells after 48 hrs by MTT assay; assay type: functional, cell-based; outline: as §1
# BT-549 = test: Cytotoxicity against human BT549 cells after 48 hrs by MTT assay; assay type: functional, cell-based; settings: BT-549, 48 h; outline: as §1
# MDA-MB-231 = test: Cytotoxicity against human MDA-MB-231 cells after 48 hrs by MTT assay; assay type: functional, cell-based; settings: MDA-MB-231, 48 h; outline: as §1
# MDA-MB-453 = test: Cytotoxicity against human MDA-MB-453 cells after 48 hrs by MTT assay; assay type: functional, cell-based; settings: MDA-MB-453, 48 h; outline: as §1
# 4T1 = test: Cytotoxicity against mouse 4T1 cells after 48 hrs by MTT assay; assay type: functional, cell-based; settings: 4T1, 48 h; outline: as §1
# DU-145 [4] = test: Induction of apoptosis in human DU145 cells assessed as cell detachment at 2 to 8 uM after 48 hrs by phase contrast microscopic method; assay type: functional, cell-based
# Outline: (§2)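 Phase-contrast microscopy of DU145 cells treated at 2, 4 and 8 µM. Images were captured and scored against untreated control for cell detachment and nuclear shrinkage.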
# DU-145 [5] = test: Induction of apoptosis in human DU145 cells assessed as nuclear shrinkage at 2 to 8 uM after 48 hrs by phase contrast microscopic method; assay type: functional, cell-based; outline: as §2
# DU-145 [6] = test: Induction of apoptosis in human DU145 cells assessed as membrane blebbing at 8 uM after 48 hrs by acridine orange/ethidium bromide staining-based fluorescence microscopic analysis; assay type: functional, cell-based
# Outline: (§3)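 Treated DU145 cells were double-stained with acridine orange and ethidium bromide and imaged by fluorescence microscopy. Acridine orange stains intact nuclei green; ethidium bromide stains nuclei of membrane-compromised cells red. Cells were scored for blebbing, chromatin condensation, shrinkage and apoptotic bodies versus control.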
# DU-145 [7] = test: Induction of apoptosis in human DU145 cells assessed as chromatin condensation at 8 uM after 48 hrs by acridine orange/ethidium bromide staining-based fluorescence microscopic analysis; assay type: functional, cell-based; outline: as §3
# DU-145 [8] = test: Induction of apoptosis in human DU145 cells assessed as cell shrinkage at 8 uM after 48 hrs by acridine orange/ethidium bromide staining-based fluorescence microscopic analysis; assay type: functional; outline: as §3
# DU-145 [9] = test: Induction of apoptosis in human DU145 cells assessed as apoptotic body formation at 8 uM after 48 hrs by acridine orange/ethidium bromide staining-based fluorescence microscopic analysis; assay type: functional, cell-based; outline: as §3
# DU-145 [10] = test: Cell cycle arrest in human DU145 cells assessed as accumulation at G0/G1 phase at 1 uM after 24 hrs by propidium iodide staining based FACS analysis (reference value: 64.1%); assay type: functional
# DU-145 [11] = test: Cell cycle arrest in human DU145 cells assessed as accumulation at S phase at 1 uM after 24 hrs by propidium iodide staining based FACS analysis (reference value: 7.93%); assay type: functional
# DU-145 [12] = test: Cell cycle arrest in human DU145 cells assessed as accumulation at G2/M phase at 1 uM after 24 hrs by propidium iodide staining based FACS analysis (reference value: 16.38%); assay type: functional
# DU-145 [13] = test: Cell cycle arrest in human DU145 cells assessed as accumulation at G0/G1 phase at 2 uM after 24 hrs by propidium iodide staining based FACS analysis (reference value: 64.1%); assay type: functional
# DU-145 [14] = test: Cell cycle arrest in human DU145 cells assessed as accumulation at S phase at 2 uM after 24 hrs by propidium iodide staining based FACS analysis (reference value: 7.93%); assay type: functional
# DU-145 [15] = test: Cell cycle arrest in human DU145 cells assessed as accumulation at G2/M phase at 2 uM after 24 hrs by propidium iodide staining based FACS analysis (reference value: 16.38%); assay type: functional
# DU-145 [16] = test: Cell cycle arrest in human DU145 cells assessed as accumulation at G0/G1 phase at 4 uM after 24 hrs by propidium iodide staining based FACS analysis (reference value: 64.1%); assay type: functional
# DU-145 [17] = test: Cell cycle arrest in human DU145 cells assessed as accumulation at S phase at 4 uM after 24 hrs by propidium iodide staining based FACS analysis (reference value: 7.93%); assay type: functional
# DU-145 [18] = test: Cell cycle arrest in human DU145 cells assessed as accumulation at G2/M phase at 4 uM after 24 hrs by propidium iodide staining based FACS analysis (reference value: 16.38%); assay type: functional
# DU-145 [19] = test: Cell cycle arrest in human DU145 cells assessed as accumulation at G0/G1 phase at 8 uM after 24 hrs by propidium iodide staining based FACS analysis (reference value: 64.1%); assay type: functional
# DU-145 [20] = test: Cell cycle arrest in human DU145 cells assessed as accumulation at S phase at 8 uM after 24 hrs by propidium iodide staining based FACS analysis (reference value: 7.93%); assay type: functional
# DU-145 [21] = test: Cell cycle arrest in human DU145 cells assessed as accumulation at G2/M phase at 8 uM after 24 hrs by propidium iodide staining based FACS analysis (reference value: 16.38%); assay type: functional
# DU-145 [22] = test: Induction of apoptosis in human DU145 cells assessed as loss of mitochondrial membrane potential after 24 hrs by JC1 staining-based fluorescence microscopic method; assay type: functional, cell-based
# Outline: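 DU145 cells were treated at 2, 4 and 8 µM for 24 h and stained with JC-1. Orange aggregates mark polarised mitochondria and green monomers mark depolarised ones, imaged by fluorescence. JC-1 aggregate intensity was quantified by spectrofluorometry.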
# Bos taurus = species: Bos taurus; test: Binding affinity to calf thymus DNA assessed as increase in viscosity at 5 uM by Rolling-ball viscometric method
# DU-145 [23] = test: Induction of apoptosis in human DU145 cells assessed as horse shoe shaped nuclei at 2 to 8 uM after 24 hrs by DAPI staining based fluorescence microscopic method
# DU-145 [24] = test: Induction of apoptosis in human DU145 cells assessed as formation of condensed nuclei at 2 to 8 uM after 24 hrs by DAPI staining based fluorescence microscopic method
structure (smiles),measurement,setting,value
COc1cc2cc(Cn3cc(CN4C(=O)c5cccc6cccc(c56)C4=O)nn3)c3cc(OC)c(OC)cc3c2cc1OC,Activity,DU-145 [1],Dose-dependent effect
same,Activity,DU-145 [2],Dose-dependent effect
same,IC50,A549,> 20 µM
same,IC50,PC-3,8.5 µM
same,IC50,DU-145 [3],1.5 µM
same,IC50,HGC-27,5.1 µM
same,IC50,HeLa,2.9 µM
same,IC50,BT-549,3.7 µM
same,IC50,MDA-MB-231,4.2 µM
same,IC50,MDA-MB-453,5.1 µM
same,IC50,4T1,4.2 µM
same,Activity,DU-145 [4],Active
same,Activity,DU-145 [5],Active
same,Activity,DU-145 [6],Active
same,Activity,DU-145 [7],Active
same,Activity,DU-145 [8],Active
same,Activity,DU-145 [9],Active
same,Activity,DU-145 [10],71.1%
same,Activity,DU-145 [11],4.4%
same,Activity,DU-145 [12],20.46%
same,Activity,DU-145 [13],73.32%
same,Activity,DU-145 [14],6.37%
same,Activity,DU-145 [15],16.71%
same,Activity,DU-145 [16],80.37%
same,Activity,DU-145 [17],5.37%
same,Activity,DU-145 [18],11.7%
same,Activity,DU-145 [19],88.62%
same,Activity,DU-145 [20],1.91%
same,Activity,DU-145 [21],7.64%
same,Activity,DU-145 [22],Dose-dependent effect
same,Activity,Bos taurus,Active
same,Activity,DU-145 [23],Active
same,Activity,DU-145 [24],Active
COc1cc2cc(Cn3cc(CO)nn3)c3cc(OC)c(OC)cc3c2cc1OC,IC50,A549,> 20 µM
same,IC50,PC-3,> 20 µM
same,IC50,DU-145 [3],> 20 µM
same,IC50,HGC-27,> 20 µM
same,IC50,HeLa,18.3 µM
same,IC50,BT-549,8.2 µM
same,IC50,MDA-MB-231,6.8 µM
same,IC50,MDA-MB-453,13.5 µM
same,IC50,4T1,> 20 µM
O=c1[nH]cc(F)c(=O)[nH]1 [FLUOROURACIL],IC50,A549,1.6 µM
same,IC50,PC-3,1.2 µM
same,IC50,DU-145 [3],2.18 µM
same,IC50,HGC-27,14.7 µM
same,IC50,HeLa,1.86 µM
same,IC50,MDA-MB-231,4.33 µM
COc1cc2cc(Cn3cc(COc4c(C)cc(C)cc4C)nn3)c3cc(OC)c(OC)cc3c2cc1OC,IC50,A549,> 20 µM
same,IC50,PC-3,> 20 µM
same,IC50,DU-145 [3],> 20 µM
same,IC50,HGC-27,> 20 µM
same,IC50,HeLa,17.6 µM
same,IC50,BT-549,12.4 µM
same,IC50,MDA-MB-231,> 20 µM
same,IC50,MDA-MB-453,12.6 µM
same,IC50,4T1,6.2 µM
COc1cc2cc(Cn3cc(CCO)nn3)c3cc(OC)c(OC)cc3c2cc1OC,IC50,A549,> 20 µM
same,IC50,PC-3,> 20 µM
same,IC50,DU-145 [3],> 20 µM
same,IC50,HGC-27,14.2 µM
same,IC50,HeLa,17.2 µM
same,IC50,BT-549,> 20 µM
same,IC50,MDA-MB-231,> 20 µM
same,IC50,MDA-MB-453,> 20 µM
same,IC50,4T1,> 20 µM
COc1cc2cc(Cn3cc(COc4ccc(Br)cc4)nn3)c3cc(OC)c(OC)cc3c2cc1OC,IC50,A549,> 20 µM
same,IC50,PC-3,> 20 µM
same,IC50,DU-145 [3],> 20 µM
same,IC50,HGC-27,3.9 µM
same,IC50,HeLa,3.8 µM
same,IC50,BT-549,> 20 µM
same,IC50,MDA-MB-231,> 20 µM
same,IC50,MDA-MB-453,> 20 µM
same,IC50,4T1,> 20 µM
COc1cc2cc(Cn3cc(COc4cc(OC)c(OC)c(OC)c4)nn3)c3cc(OC)c(OC)cc3c2cc1OC,IC50,A549,> 20 µM
same,IC50,PC-3,> 20 µM
same,IC50,DU-145 [3],> 20 µM
same,IC50,HGC-27,14.8 µM
same,IC50,HeLa,> 20 µM
same,IC50,BT-549,> 20 µM
same,IC50,MDA-MB-231,19.2 µM
same,IC50,MDA-MB-453,> 20 µM
same,IC50,4T1,> 20 µM
COc1cc2cc(Cn3cc(CN4C(=O)c5ccc(C)cc5C4=O)nn3)c3cc(OC)c(OC)cc3c2cc1OC,IC50,A549,12.3 µM
same,IC50,PC-3,7.12 µM
same,IC50,DU-145 [3],1.87 µM
same,IC50,HGC-27,3.5 µM
same,IC50,HeLa,2.7 µM
same,IC50,BT-549,3.9 µM
same,IC50,MDA-MB-231,4.6 µM
same,IC50,MDA-MB-453,6.5 µM
same,IC50,4T1,10 µM
same,Activity,Bos taurus,Active
